Laboratory results: ChEMBL document CHEMBL5154815, “A Series of Substituted Bis-Aminotriazines Are Activators of the Natriuretic Peptide Receptor C” (J Med Chem, 2022)
Activity calls are given as the source filed them. The calls are words filed in the database; no cut-off is given here. Where a SMILES comes first, the peptide text is derived from it.

Assays:
[1] = target: T1, Atrial natriuretic peptide receptor 3 (Homo sapiens, UniProt P17342); experiment: Binding affinity to CM5 sensor chip immobilized human NPR-C (27 to 541 residues) assessed as dissociation constant by surface plasmon resonance analysis
T1 sequence (P17342 whole entry): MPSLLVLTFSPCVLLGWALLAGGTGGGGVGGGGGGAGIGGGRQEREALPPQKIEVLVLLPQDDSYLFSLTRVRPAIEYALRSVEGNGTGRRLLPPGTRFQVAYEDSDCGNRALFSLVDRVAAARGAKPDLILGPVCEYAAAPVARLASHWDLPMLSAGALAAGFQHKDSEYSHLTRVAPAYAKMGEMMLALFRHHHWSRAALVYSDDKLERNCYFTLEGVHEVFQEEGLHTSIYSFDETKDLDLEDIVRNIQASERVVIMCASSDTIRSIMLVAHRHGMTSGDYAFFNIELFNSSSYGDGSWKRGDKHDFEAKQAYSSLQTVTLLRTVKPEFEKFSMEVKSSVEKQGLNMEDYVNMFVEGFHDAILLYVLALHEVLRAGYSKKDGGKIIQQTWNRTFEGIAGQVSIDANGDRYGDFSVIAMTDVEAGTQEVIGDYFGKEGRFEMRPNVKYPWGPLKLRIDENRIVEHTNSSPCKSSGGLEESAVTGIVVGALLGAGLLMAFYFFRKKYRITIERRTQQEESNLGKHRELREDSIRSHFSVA

[2] = target: T2, Atrial natriuretic peptide receptor 3 (Homo sapiens) (UniProt P17342); experiment: Agonist activity at NPRC in human Hela cells assessed as decrease in forskolin-induced cAMP level at 100 uM relative to control; type: cell-based; design: scale not given: the % may be the effect or the level left
T2 sequence (whole entry): T1 sequence (P17342 whole entry)

[3] = target: T1, Atrial natriuretic peptide receptor 3; experiment: Displacement of Flu-P19 probe from human NPR-C (27 to 541 residues) by fluorescence polarization analysis
Procedure, shortened: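 Competition fluorescence polarization used NPR-C extracellular domain protein (20 nM final) and Flu-P19 probe (150 pM final) in PBS-P with 1% DMSO. Ligand ranged 600–0.274 μM, and samples were assembled on ice. Read-out was at ex 485/em 520 nm, normalized to buffer+probe and protein+probe controls and blanked with buffer alone. EC50 came from curve fitting.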

[4] = target: T2, Atrial natriuretic peptide receptor 3 (Homo sapiens); experiment: Binding affinity to CM5 sensor chip immobilized human NPR-C (27 to 541 residues) assessed as maximum response by surface plasmon resonance analysis relative to control
Procedure, shortened: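 SPR on CM5-immobilized NPR-C (27–541) in PBS-P with 1% DMSO, double-referenced. Observed Rmax was expressed as a percentage of theoretical Rmax. Theoretical Rmax was calculated from immobilized protein response, analyte and ligand molecular weights, and binding stoichiometry.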

[5] = target: T2, Atrial natriuretic peptide receptor 3 (Homo sapiens); experiment: Agonist activity at NPRC in human HeLa cells assessed as decrease in forskolin-induced cAMP level at 100 nM; type: cell-based; details: filed as agonist
[6] = target: T3, Atrial natriuretic peptide receptor 3 (Rattus norvegicus, UniProt P41740); experiment: Agonist activity at NPRC in rat aorta assessed as vasorelaxation by Organ bath assay; type: tissue-based
T3 sequence (P41740 whole entry): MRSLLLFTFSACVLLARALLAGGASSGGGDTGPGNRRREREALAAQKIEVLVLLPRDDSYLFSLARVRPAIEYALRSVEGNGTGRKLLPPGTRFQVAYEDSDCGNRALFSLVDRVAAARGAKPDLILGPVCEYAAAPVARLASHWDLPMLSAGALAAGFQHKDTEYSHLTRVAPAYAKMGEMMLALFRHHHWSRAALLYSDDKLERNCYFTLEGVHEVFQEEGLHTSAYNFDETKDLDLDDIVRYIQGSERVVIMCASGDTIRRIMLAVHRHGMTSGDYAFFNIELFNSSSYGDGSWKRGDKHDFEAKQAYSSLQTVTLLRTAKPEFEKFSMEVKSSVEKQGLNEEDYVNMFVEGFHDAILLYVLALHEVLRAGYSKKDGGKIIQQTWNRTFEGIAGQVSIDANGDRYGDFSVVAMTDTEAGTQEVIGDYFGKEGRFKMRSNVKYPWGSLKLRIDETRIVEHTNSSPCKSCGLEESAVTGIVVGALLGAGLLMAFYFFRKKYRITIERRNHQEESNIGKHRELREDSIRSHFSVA

[7] = target: T3, Atrial natriuretic peptide receptor 3; experiment: Agonist activity at NPRC in rat small mesenteric arteries assessed as vasorelaxation by Organ bath assay; type: tissue-based, Artery
[8] = target: T4, Atrial natriuretic peptide receptor 3 (Mus musculus, UniProt P70180); experiment: Agonist activity at NPRC in knock out mouse mesenteric arteries assessed as vasorelaxation by Organ bath assay; type: tissue-based, Artery
T4 sequence (P70180 whole entry): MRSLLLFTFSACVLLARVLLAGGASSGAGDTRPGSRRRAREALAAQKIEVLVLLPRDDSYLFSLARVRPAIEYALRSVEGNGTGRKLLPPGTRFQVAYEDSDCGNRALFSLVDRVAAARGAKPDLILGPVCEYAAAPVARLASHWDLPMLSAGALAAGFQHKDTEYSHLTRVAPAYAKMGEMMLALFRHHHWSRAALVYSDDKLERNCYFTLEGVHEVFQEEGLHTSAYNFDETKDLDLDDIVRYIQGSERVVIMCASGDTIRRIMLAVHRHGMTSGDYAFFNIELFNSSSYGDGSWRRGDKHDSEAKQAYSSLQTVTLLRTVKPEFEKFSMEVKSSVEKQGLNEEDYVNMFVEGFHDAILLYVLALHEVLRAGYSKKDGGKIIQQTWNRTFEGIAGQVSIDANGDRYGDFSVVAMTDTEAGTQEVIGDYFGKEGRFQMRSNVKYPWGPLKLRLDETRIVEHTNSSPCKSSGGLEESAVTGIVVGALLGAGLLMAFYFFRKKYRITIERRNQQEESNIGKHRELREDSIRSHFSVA

[9] = Stability in Sprague-Dawley rat hepatocytes assessed as clearance per […] at 1 uM after 20 mins by LC-MS/MS analysis; type: ADME, cell-based, Hepatocyte
[10] = Stability of compound in pooled human plasma assessed as half life measured upto 120 mins by LC/MS/MS analysis; details: 2 h
[11] = target: Cytochrome P450 2C19 (Homo sapiens, UniProt P33261); experiment: Inhibition of CYP2C19 in human liver microsomes using S-mephenytoin as substrate preincubated for 10 mins followed by NADPH addition and measured after 20 mins by LC/MS/MS analysis
Cytochrome P450 2C19, sequence (P33261 whole entry): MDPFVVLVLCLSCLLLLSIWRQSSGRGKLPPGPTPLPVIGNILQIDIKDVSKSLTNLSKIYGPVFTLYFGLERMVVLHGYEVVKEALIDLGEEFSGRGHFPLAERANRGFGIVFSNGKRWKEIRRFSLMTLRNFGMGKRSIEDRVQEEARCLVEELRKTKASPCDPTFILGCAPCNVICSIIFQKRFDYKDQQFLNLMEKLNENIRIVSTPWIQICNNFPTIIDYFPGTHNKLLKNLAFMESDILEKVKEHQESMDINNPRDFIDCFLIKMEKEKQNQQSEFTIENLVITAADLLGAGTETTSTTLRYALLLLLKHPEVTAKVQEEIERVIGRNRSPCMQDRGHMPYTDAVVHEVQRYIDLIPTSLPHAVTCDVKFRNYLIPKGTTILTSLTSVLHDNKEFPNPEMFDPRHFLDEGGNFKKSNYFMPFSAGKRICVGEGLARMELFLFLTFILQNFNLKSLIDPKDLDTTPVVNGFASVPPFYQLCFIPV

[12] = target: T4, Atrial natriuretic peptide receptor 3; experiment: Agonist activity at NPRC in wild type mouse mesenteric arteries assessed as vasorelaxation by Organ bath assay; type: tissue-based, Artery
[13] = target: Cytochrome P450 2C9 (Homo sapiens, UniProt P11712); experiment: Inhibition of CYP2C9 in human liver microsomes using diclofenac as substrate preincubated for 10 mins followed by NADPH addition and measured after 10 mins by LC/MS/MS analysis
Cytochrome P450 2C9, sequence (P11712 whole entry): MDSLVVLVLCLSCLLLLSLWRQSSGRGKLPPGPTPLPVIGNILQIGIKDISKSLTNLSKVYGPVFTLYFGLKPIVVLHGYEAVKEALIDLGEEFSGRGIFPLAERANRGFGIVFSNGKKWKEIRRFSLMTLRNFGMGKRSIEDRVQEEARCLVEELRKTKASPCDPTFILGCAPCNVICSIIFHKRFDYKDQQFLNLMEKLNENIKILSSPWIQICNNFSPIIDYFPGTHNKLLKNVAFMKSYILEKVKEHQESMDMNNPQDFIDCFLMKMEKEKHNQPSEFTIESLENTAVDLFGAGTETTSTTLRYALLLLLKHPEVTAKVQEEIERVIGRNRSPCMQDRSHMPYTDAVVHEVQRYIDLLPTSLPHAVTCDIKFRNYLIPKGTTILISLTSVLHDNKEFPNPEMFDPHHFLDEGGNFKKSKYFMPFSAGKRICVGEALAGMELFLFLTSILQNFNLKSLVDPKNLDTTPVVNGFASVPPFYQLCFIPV

[14] = Protein binding in human plasma by equilibrium dialysis assay
[15] = rat, hepatocytes, 20 min, 1 µM
[16] = target: T3, Atrial natriuretic peptide receptor 3; experiment: Agonist activity at NPRC in rat small mesenteric arteries assessed as vasorelaxation preincubated with M372049 for 15 mins followed by compound treatment by Organ bath assay; type: tissue-based, Artery
[17] = Solubility of compound in PBS at 10 mM after 3 hrs by UV analysis; details: buffer, 10000 µM

Compound `CC(=O)Nc1ccc(Nc2ncnc(N[C@H](C(=O)OC(C)(C)C)C(C)(C)C)n2)cc1` has a Kd [1] of 201 µM.

Work on `CC(=O)Nc1ccc(Nc2ncnc(N[C@@H](Cc3ccccc3)C(=O)OC(C)(C)C)n2)cc1` yielded a Kd [1] of 31.3 µM, an Activity [2] of 9.16% and an EC50 [3] of 32 µM.

With `CC(=O)Nc1ccc(Nc2ncnc(N[C@@H](CC(C)C)C(=O)OC(C)(C)C)n2)cc1` the Kd [1] was 30.8 µM and the Activity [2] was 20.6%.

For `CC(=O)Nc1ccc(Nc2ncnc(N[C@@H](CC(C)C)C(=O)OC3CCCC3)n2)cc1`, the Kd [1] was 25 µM.

With `CC(=O)Nc1ccc(Nc2ncnc(NC(C)(C)C(=O)OC(C)(C)C)n2)cc1` the Rmax [4] was under 20%.

`CCCCS(=O)(=O)Nc1ccc(Nc2nc(Cl)nc(N[C@@H](CC(C)C)C(=O)OC(C)(C)C)n2)cc1` showed a Kd [1] of 25.7 µM.

With `CCCCS(=O)(=O)Nc1ccc(Nc2ncnc(N[C@@H](CC(C)C)C(=O)OC(C)(C)C)n2)cc1` the Kd [1] was 45.1 µM.

For `CC[C@H](C)[C@H](NC(=O)[C@H](CCCNC(=N)N)NC(=O)[C@H](CC(=O)O)NC(=O)[C@H](CCSC)NC(=O)[C@H](CCCNC(=N)N)NC(=O)CNC(=O)CNC(=O)[C@H](Cc1ccccc1)NC(=O)[C@H](CS)NC(=O)[C@H](CO)NC(=O)[C@H](CO)NC(=O)[C@@H](N)CCCNC(=N)N)C(=O)NCC(=O)N[C@@H](C)C(=O)N[C@@H](CS)C(=O)N[C@@H](CC(N)=O)C(=O)O` (H-RSSCFGGRMDRIGACN-OH), the Activity [5] was “Active”.

`CC(=O)Nc1ccc(Nc2ncnc(N[C@H](CC(C)C)C(=O)OC(C)(C)C)n2)cc1` showed an Rmax [4] of under 20%.

`CC(=O)Nc1ccc(Nc2ncnc(N[C@@H](Cc3ccc(F)cc3)C(=O)OC(C)(C)C)n2)cc1` gave a Kd [1] of 23.7 µM and an EC50 [6] of 4.43 µM.

`CC(C)C[C@H](Nc1nc(Cl)nc(Nc2ccc(NS(=O)(=O)c3ccccc3)cc2)n1)C(=O)OC(C)(C)C` showed a Kd [1] of 99 µM.

Work on `CC(=O)Nc1ccc(Nc2ncnc(NCC(=O)OC(C)(C)C)n2)cc1` yielded a Kd [1] of 832 µM.

Work on `CC(=O)Nc1ccc(Nc2ncnc(N[C@@H](CCc3ccccc3)C(=O)OC(C)(C)C)n2)cc1` yielded a Kd [1] of 23.8 µM and an EC50 [6] of 3.76 µM.

With `CC(=O)Nc1ccc(Nc2ncnc(N[C@H](C(=O)OC(C)(C)C)C3CCCCC3)n2)cc1` the Kd [1] was 28 µM, the EC50 [6] was 6.24 µM and the EC50 [3] was 327 µM.

Compound `CC(=O)Nc1ccc(Nc2nc(Cl)nc(N[C@@H](CC(C)C)C(=O)OC(C)(C)C)n2)cc1` has a Kd [1] of 36.9 µM.

In the case of `CC(=O)Nc1ccc(Nc2ncnc(N[C@H](C(=O)OC(C)(C)C)C(C)C)n2)cc1`, the Kd [1] is reported as 79 µM.

`CC(=O)Nc1ccc(Nc2ncnc(N[C@@H](Cc3ccccc3)C(=O)O)n2)cc1` showed an EC50 [3] of 60 µM.

Compound `CC(=O)Nc1ccc(Nc2ncnc(N[C@@H](CC(C)C)C(=O)OC(C)C)n2)cc1` has a Kd [1] of 84.4 µM.

With `CC(=O)Nc1ccc(Nc2ncnc(N[C@H](COC(C)(C)C)CC(C)C)n2)cc1` the Kd [1] was 42.2 µM.

For `CC(=O)Nc1ccc(Nc2ncnc(N[C@@H](C)C(=O)OC(C)(C)C)n2)cc1`, the EC50 [6] was 78.1 µM, the Rmax [4] was under 20% and the EC50 [7] was 3.45 µM.

Compound `CC(=O)Nc1ccc(Nc2ncnc(N[C@@H](Cc3ccc(O)cc3)C(=O)OC(C)(C)C)n2)cc1` has an Rmax [4] of under 20%.

With `COC(=O)[C@H](CC(C)C)Nc1nc(Cl)nc(N[C@H]2CC[C@H](Nc3nc(Cl)nc(N[C@@H](CC(C)C)C(=O)OC)n3)CC2)n1` the EC50 [8] was 2.64 µM, the CLH [9] was under 0.64 µL/min and the Kd [1] was 95.7 µM. It also gave a t1/2 [10] of over 1 h, an IC50 [11] of 37.8 µM and an EC50 [12] of 1.16 µM. The IC50 [13] was 4.96 µM, the PPB [14] was 99.5% and the EC50 [6] was 1.43 µM. For the same compound, the t1/2 [15] was over 3.613 h, the Activity [2] was 31.4% and the EC50 [16] was 0.47 µM. The solubility [17] was over 122.52 mg/mL and the EC50 [7] was 0.97 µM.
